Source: ChEMBL document CHEMBL2157902, “Modified tetrahalogenated benzimidazoles with CK2 inhibitory activity are active against human prostate cancer cells LNCaP in vitro” (Bioorg Med Chem, 2012)
One block for each compound: values may come before it. The source made the active and inactive calls. The calls are words filed in the database; no cut-off is given here.

Experiments:
[1] = system: LNCaP; test: Antiproliferative activity against human LNCAP cells assessed as decrease in cell viability at 10 uM after 48 hrs by MTT assay; format: functional
In short: (§1)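 LNCaP cells grown in RPMI1640 with 10% FBS at 37 °C, 5% CO2. Seeded at 2 × 10^4 cells/500 µl in 24-well plates the day before treatment, then exposed to 10 or 20 µM for 24 or 48 h. MTT was added for a further 1 h, cells lysed and A595 read. Viability given as % of DMSO-treated control. Mean of at least three independent experiments.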

[2] = system: LNCaP; test: Antiproliferative activity against human LNCAP cells assessed as decrease in cell viability at 20 uM after 48 hrs by MTT assay; format: functional; in short: as §1
[3] = system: LNCaP; test: Antiproliferative activity against human LNCAP cells after 24 to 48 hrs by MTT assay; format: functional; settings: read-out: LD50 (the source's name)
In short: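 LNCaP cells were grown in RPMI1640 with 10% FBS at 37 °C under 5% CO2, and 2 × 10^4 cells/well were seeded the day before treatment. Cells were exposed to 10 or 20 compound for 24 and 48 h. MTT (5 mg/ml) was then added for 1 h, cells were lysed, and A595 was read. Viable cells were expressed as % of DMSO-treated control, mean of ≥3 independent experiments.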

[4] = system: LNCaP; test: Induction of apoptosis in human LNCAP cells assessed as PARP cleavage at 10 uM after 24 hrs by Western blot analysis; format: functional, cell-based
In short: (§2)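 LNCaP cells treated 24 h at 10 or 20 µM, then lysed in RIPA buffer with protease inhibitors and protein measured by Bradford. Extracts (150 µg) run on 7.5% SDS-PAGE and tank-blotted to PVDF. Probed overnight at 4 °C with polyclonal rabbit anti-PARP (1:1000), detected with peroxidase anti-rabbit and chemiluminescence. Full-length and 85 kDa fragment scored.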

[5] = system: LNCaP; test: Induction of apoptosis in human LNCAP cells assessed as PARP cleavage at 20 uM after 24 hrs by Western blot analysis; format: functional, cell-based; in short: as §2
[6] = system: LNCaP; test: Antiproliferative activity against human LNCAP cells after 24 by MTT assay; format: functional; settings: read-out: LD50 (the source's name)
In short: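 LNCaP cells were grown in RPMI1640 with 10% FBS at 37 °C under 5% CO2, and 2 × 10^4 cells/well were seeded the day before. Cells were treated with 3–10 µM for 24 h. MTT (5 mg/ml) was then added for 1 h, cells were lysed, and absorbance was read at 595 nm. Viability was expressed as % of DMSO control. LD50 was calculated by curve fitting, mean of ≥3 independent experiments.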

[7] = system: LNCaP; test: Induction of apoptosis in human LNCAP cells assessed as PARP cleavage after 24 hrs by Western blot analysis; format: functional, cell-based; in short: as §2
[8] = system: LNCaP; test: Antiproliferative activity against human LNCAP cells assessed as decrease in cell viability at 10 to 20 uM after 24 to 48 hrs by MTT assay; format: functional, cell-based; in short: as §1
[9] = Inhibition of CK2
[10] = Inhibition of rat liver CK2 using RRRADDSDDDDD as substrate

Structure (SMILES): NCCCCNc1nc2c(Br)c(Br)c(Br)c(Br)c2[nH]1
Activity [1]: 20% | Activity [2]: 20% | CC50 [3]: < 10 µM | Activity [4]: inactive | Activity [5]: inactive

Structure (SMILES): NCCNc1nc2c(Br)c(Br)c(Br)c(Br)c2[nH]1
CC50 [3]: < 10 µM | CC50 [6]: 7.22 µM | Activity [4]: Active | Activity [5]: Active | Activity [7]: Dose-dependent effect

Structure (SMILES): Ic1c(I)c(I)c2[nH]cnc2c1I
Activity [1]: 20% | Activity [2]: 20% | Activity [5]: Active

Structure (SMILES): Cn1c(NCCN)nc2c(Br)c(Br)c(Br)c(Br)c21
CC50 [3]: < 10 µM | Activity [4]: inactive | Activity [5]: inactive

IC50 [9]: 0.27 µM
Structure (SMILES): O=C(O)CCCSc1nc2c(Br)c(Br)c(Br)c(Br)c2[nH]1
Activity [8]: inactive | Activity [4]: inactive

Ki [9]: 0.04 µM
Structure (SMILES): CN(C)c1nc2c(Br)c(Br)c(Br)c(Br)c2[nH]1

Structure (SMILES): Brc1c(Br)c(Br)c2[nH]cnc2c1Br
Activity [1]: 20% | Activity [2]: 20% | Activity [5]: Active

Structure (SMILES): NCCCNc1nc2c(Br)c(Br)c(Br)c(Br)c2[nH]1
CC50 [3]: < 10 µM | Activity [5]: Active

Ki [10]: 0.25 µM | IC50 [9]: 0.27 µM
Structure (SMILES): CN(C)c1nc2c(Br)c(Br)c(Br)c(Br)c2n1CC(=O)O
Activity [8]: inactive | Activity [4]: inactive

Structure (SMILES): CN(C)CCNc1nc2c(I)c(I)c(I)c(I)c2[nH]1
CC50 [3]: < 10 µM | CC50 [6]: 7.37 µM | Activity [5]: Active

Structure (SMILES): Cn1c(NCCN)nc2c(I)c(I)c(I)c(I)c21
CC50 [3]: < 10 µM | CC50 [6]: 4.75 µM | Activity [4]: inactive | Activity [5]: inactive

Structure (SMILES): CN(C)CCNc1nc2c(Br)c(Br)c(Br)c(Br)c2[nH]1
Ki [10]: 0.16 µM | CC50 [3]: < 10 µM | CC50 [6]: 9.37 µM | Activity [5]: Active

Structure (SMILES): NCCNc1nc2c(I)c(I)c(I)c(I)c2[nH]1
CC50 [3]: < 10 µM | Activity [5]: Active
